Columns and labels:
Coagulation factor VII = target: T1, Coagulation factor VII (Homo sapiens, UniProt P08709); assay: The compound was tested for inhibition of human coagulation factor VII
T1 sequence (P08709 whole entry): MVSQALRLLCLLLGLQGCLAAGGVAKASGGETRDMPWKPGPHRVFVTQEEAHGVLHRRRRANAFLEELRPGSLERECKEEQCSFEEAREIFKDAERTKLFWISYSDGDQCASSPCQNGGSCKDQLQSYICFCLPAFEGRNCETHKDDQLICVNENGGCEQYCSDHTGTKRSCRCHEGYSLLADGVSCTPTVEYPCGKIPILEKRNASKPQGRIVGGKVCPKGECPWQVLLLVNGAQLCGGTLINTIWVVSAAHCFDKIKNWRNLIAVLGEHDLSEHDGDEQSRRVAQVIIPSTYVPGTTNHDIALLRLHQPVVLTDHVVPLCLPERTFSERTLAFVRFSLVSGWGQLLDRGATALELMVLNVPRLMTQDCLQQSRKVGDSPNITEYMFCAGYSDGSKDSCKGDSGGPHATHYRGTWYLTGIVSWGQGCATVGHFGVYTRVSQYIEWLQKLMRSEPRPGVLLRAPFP

Plasma kallikrein = Plasma kallikrein (Homo sapiens, UniProt P03952); assay: The compound was tested for inhibition of human p-kallikrein
Sequence of Plasma kallikrein (P03952 20-390 limits assumed): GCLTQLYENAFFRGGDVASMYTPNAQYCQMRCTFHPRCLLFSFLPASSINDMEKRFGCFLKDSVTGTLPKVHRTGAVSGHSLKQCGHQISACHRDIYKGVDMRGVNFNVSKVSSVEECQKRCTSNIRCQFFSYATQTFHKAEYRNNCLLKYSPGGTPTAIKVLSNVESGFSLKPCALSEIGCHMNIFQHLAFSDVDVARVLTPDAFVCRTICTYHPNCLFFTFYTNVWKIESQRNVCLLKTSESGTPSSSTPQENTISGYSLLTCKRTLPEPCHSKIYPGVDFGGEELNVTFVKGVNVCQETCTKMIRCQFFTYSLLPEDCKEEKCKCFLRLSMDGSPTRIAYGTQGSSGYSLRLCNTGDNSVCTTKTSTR
Sequence of Plasma kallikrein (P03952 391-638 limits assumed): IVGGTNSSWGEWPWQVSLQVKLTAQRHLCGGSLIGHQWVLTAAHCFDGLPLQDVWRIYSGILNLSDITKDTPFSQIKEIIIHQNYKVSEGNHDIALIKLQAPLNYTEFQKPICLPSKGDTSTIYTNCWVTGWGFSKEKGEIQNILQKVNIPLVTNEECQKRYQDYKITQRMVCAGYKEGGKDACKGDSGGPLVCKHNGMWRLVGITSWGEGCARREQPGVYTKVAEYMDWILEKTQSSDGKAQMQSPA

Trypsin = Trypsin (Homo sapiens, UniProt P07477+P07478+P35030); assay: The compound was tested for inhibition of human trypsin; type: protein assay
Prothrombin = Prothrombin (Homo sapiens, UniProt P00734); assay: The compound was tested for inhibition of human thrombin
Coagulation factor X = Coagulation factor X (Homo sapiens, UniProt P00742); assay: Binding affinity against human coagulation factor X
Sequence of Coagulation factor X (P00742 41-179 limits assumed): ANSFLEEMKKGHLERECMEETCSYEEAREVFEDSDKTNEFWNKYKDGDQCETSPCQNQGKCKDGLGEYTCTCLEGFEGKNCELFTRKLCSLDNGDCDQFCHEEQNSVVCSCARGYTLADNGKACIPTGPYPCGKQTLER
Sequence of Coagulation factor X (P00742 235-488 limits assumed): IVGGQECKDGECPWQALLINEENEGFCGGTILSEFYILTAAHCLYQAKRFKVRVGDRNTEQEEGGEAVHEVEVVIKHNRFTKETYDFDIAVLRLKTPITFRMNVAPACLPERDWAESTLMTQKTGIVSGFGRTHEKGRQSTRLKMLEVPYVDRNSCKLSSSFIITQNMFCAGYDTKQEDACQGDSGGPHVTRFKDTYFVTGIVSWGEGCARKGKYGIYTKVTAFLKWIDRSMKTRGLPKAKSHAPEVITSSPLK

[1] = Volume of distribution in Sprague-Dawley Rat (Wt 286) was determined after iv administration at a dose of 1 mg/kg; type: ADME, organism-based; design: dose 1 mg/kg, route intravenous; details: in vivo, read-out: Vc
Procedure, shortened: (§1)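 Male Sprague-Dawley rats, three per group, received a single IV tail-vein bolus in 40% PEG400/H2O (1 or 2 mg/mL). Jugular blood was drawn into heparin at several times up to 24 h. Plasma was held at −80 °C, then assayed by LC-MS/MS against standard curves of 1–10000 ng/mL (LOQ 6 ng/mL). Parameters are mean ± SD; AUC runs 0 to infinity; volume of distribution is central compartment.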

[2] = Plasma clearance of compound in Sprague-Dawley Rat (Wt 286) was determined after iv administration at a dose of 1 mg/kg; type: ADME, organism-based; design: dose 1 mg/kg, route intravenous; details: read-out: Clp; procedure, shortened: as §1
Rattus norvegicus [3] = assay: Area undercurve in Sprague-Dawley Rat (Wt 286) was determined after iv administration at a dose of 1 mg/kg; type: ADME, organism-based; design: dose 1 mg/kg, route intravenous; details: in vivo; procedure, shortened: as §1
[4] = mean residence time in Sprague-Dawley Rat (Wt 286) was determined after iv administration at a dose of 1 mg/kg; type: ADME, organism-based; design: dose 1 mg/kg, route intravenous; details: in vivo; procedure, shortened: as §1
[5] = Volume of distribution at steady state in Sprague-Dawley Rat (Wt 286) was determined after iv administration at a dose of 1 mg/kg; type: ADME, organism-based; design: dose 1 mg/kg, route intravenous; details: in vivo, read-out: Vss; procedure, shortened: as §1
[6] = terminal half-life in Sprague-Dawley Rat (Wt 286) was determined after iv administration at a dose of 1 mg/kg; type: ADME, organism-based; design: dose 1 mg/kg, route intravenous; details: in vivo; procedure, shortened: as §1
[7] = target: Urokinase-type plasminogen activator (Homo sapiens, UniProt P00749); assay: The compound was tested for inhibition of human urokinase type plasminogen activator (microPa)
[8] = target: Tissue-type plasminogen activator (Homo sapiens, UniProt P00750); assay: The compound was tested for inhibition of human tissue plasminogen activator
Sequence of Tissue-type plasminogen activator (P00750 whole entry): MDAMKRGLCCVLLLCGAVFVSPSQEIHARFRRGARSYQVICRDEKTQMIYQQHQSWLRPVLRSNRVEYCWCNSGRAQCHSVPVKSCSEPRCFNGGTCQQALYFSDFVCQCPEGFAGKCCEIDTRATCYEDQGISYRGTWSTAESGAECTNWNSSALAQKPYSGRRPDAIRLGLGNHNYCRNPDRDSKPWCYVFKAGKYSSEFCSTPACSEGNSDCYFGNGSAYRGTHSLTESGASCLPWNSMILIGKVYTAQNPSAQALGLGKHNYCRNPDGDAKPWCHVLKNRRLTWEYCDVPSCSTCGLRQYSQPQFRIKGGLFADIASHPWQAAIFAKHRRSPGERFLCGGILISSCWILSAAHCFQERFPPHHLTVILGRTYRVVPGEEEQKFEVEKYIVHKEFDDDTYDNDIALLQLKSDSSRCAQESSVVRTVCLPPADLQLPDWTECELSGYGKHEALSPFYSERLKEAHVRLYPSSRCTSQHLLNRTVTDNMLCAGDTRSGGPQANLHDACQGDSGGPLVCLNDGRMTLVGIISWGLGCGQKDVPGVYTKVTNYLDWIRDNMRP

[9] = Volume of distribution in Sprague-Dawley Rat (Wt 294) was determined after iv administration at a dose of 2 mg/kg; type: ADME, organism-based; design: dose 2 mg/kg, route intravenous; details: in vivo, read-out: Vc; procedure, shortened: as §1
[10] = Plasma clearance of compound in Sprague-Dawley Rat (Wt 294) was determined after iv administration at a dose of 2 mg/kg; type: ADME, organism-based; design: dose 2 mg/kg, route intravenous; details: read-out: Clp; procedure, shortened: as §1
[11] = Mean residence time of compound in Sprague-Dawley Rat (Wt 294) was determined after iv administration at a dose of 2 mg/kg; type: ADME, organism-based; design: dose 2 mg/kg, route intravenous; details: in vivo; procedure, shortened: as §1
Rattus norvegicus [12] = assay: Integrated area under the plasma concentration in Sprague-Dawley Rat (Wt 294) was determined after iv administration at a dose of 2 mg/kg; type: ADME, organism-based; design: dose 2 mg/kg, route intravenous; details: in vivo; procedure, shortened: as §1
[13] = Volume of distribution at steady state in Sprague-Dawley Rat (Wt 294) was determined after iv administration at a dose of 2 mg/kg; type: ADME, organism-based; design: dose 2 mg/kg, route intravenous; details: in vivo, read-out: Vss; procedure, shortened: as §1
[14] = terminal half-life in Sprague-Dawley Rat (Wt 294) was determined after iv administration at a dose of 2 mg/kg; type: ADME, organism-based; design: dose 2 mg/kg, route intravenous; details: in vivo; procedure, shortened: as §1

N=C(N)c1cc2cc(-c3cccc(-c4ccccc4)c3O)[nH]c2cc1F
Ki (Coagulation factor VII): 0.75 µM
Ki (Plasma kallikrein): 0.11 µM
Ki (Trypsin): 1.1 µM
Ki (Prothrombin): 7.5 µM

N=C(N)c1cc2cc(-c3cccc(-c4ccccc4)c3O)[nH]c2cc1O
Ki (Coagulation factor X): > 75 µM
Ki (Coagulation factor VII): > 75 µM
Ki (Plasma kallikrein): 1.3 µM
Ki (Trypsin): 50 µM
Ki (Prothrombin): > 75 µM

N=C(N)c1ccc2[nH]c(-c3cccc(-c4ccccc4)c3O)cc2c1
Vd [1]: 1.56 L/kg
clearance [2]: 121 mL/min/kg
AUC (Rattus norvegicus [3]): 0.4 µM·h
MRT [4]: 1.77 h
Vd [5]: 11.9 L/kg
half-life [6]: 1.7 h
Ki (Coagulation factor VII): 0.16 µM
Ki (Plasma kallikrein): 0.0019 µM
Ki (Trypsin): 0.13 µM

N=C(N)c1ccc2[nH]c(-c3cccc(-c4ccccc4)c3O)cc2c1Cl
Ki (Coagulation factor X): 5.2 µM
Ki (Coagulation factor VII): 5.5 µM
Ki (Plasma kallikrein): 1.3 µM
Ki [7]: 0.49 µM
Ki (Trypsin): 4.7 µM
Ki [8]: 3.3 µM
Ki (Prothrombin): 65 µM

Cc1cc2[nH]c(-c3cccc(-c4ccccc4)c3O)cc2cc1C(=N)N
Ki (Coagulation factor X): > 75 µM
Ki (Coagulation factor VII): 7 µM
Ki (Plasma kallikrein): 4.8 µM
Ki [7]: 0.1 µM
Ki (Trypsin): 1.6 µM
Ki [8]: 39 µM
Ki (Prothrombin): > 75 µM

COc1cc2[nH]c(-c3cccc(-c4ccccc4)c3O)cc2cc1C(=N)N
Ki (Coagulation factor X): 26 µM
Ki (Coagulation factor VII): 16 µM
Ki (Plasma kallikrein): 0.6 µM
Ki [7]: 0.36 µM
Ki (Trypsin): 14 µM
Ki (Prothrombin): > 75 µM

N=C(N)c1cc2cc(-c3cccc(-c4ccccc4)c3O)[nH]c2cc1Cl
Vd [9]: 0.346 L/kg
clearance [10]: 59 mL/min/kg
MRT [11]: 2.17 h
AUC (Rattus norvegicus [12]): 1.42 µM·h
Vd [13]: 7.7 L/kg
half-life [14]: 3.15 h

— ChEMBL document CHEMBL1134679, “Exploiting subsite S1 of trypsin-like serine proteases for selectivity: potent and selective inhibitors of urokinase-type plasminogen activator” (J Med Chem, 2001)
